Results from different studies.
Lines come from different studies, so protocols differ.
Target: Serine/threonine-protein kinase 32B (STK32B, Homo sapiens, UniProt Q9NY57)

COc1ccc2c(c1)O[C@@H](c1ccc(OC)c(OC)c1)C[C@H]2NC(=O)C1(c2ccc3c(c2)OC(F)(F)O3)CC1
remaining binding (cell-free assay; competition with immobilised ligand; 1 µM): 100%

Cc1sc(C(=O)NC2COC2)cc1-n1cc(NC(=O)Nc2c(F)cccc2Cl)cn1
remaining activity (enzyme activity; inhibitor; 10 µM): 89.8%

Nc1ncnc2occ(-c3ccc(NC(=O)Nc4cc(C(F)(F)F)ccc4F)cc3)c12
remaining signal (cell-free assay; 20 µM): 0.9%

COc1cc(Cl)c(C(=O)N[C@@H](CN[C@H]2CC[C@@H](N)CC2)Cc2ccc(C#N)cc2)cc1-c1ccc(CN[C@H](C)c2ccc(C)cc2)o1
remaining activity (enzyme activity; inhibitor; 1 µM): 102%

CC(C)(O)[C@H]1CC[C@H](Nc2ccc3ncc(-c4cccc(C(F)(F)F)c4)n3n2)CC1
remaining activity (enzyme activity; inhibitor; 1 µM): 96.8%

O=C(Nc1cnn(-c2csc(C(=O)NC3COC3)c2)c1)Nc1ccccc1Cl
remaining activity (enzyme activity; inhibitor; 5 µM): 122%

CN1CC(Oc2cnc(C#N)cc2-c2ccn3nc(NC(=O)C4CC4)cc3c2)C1
inhibition (enzyme activity; inhibitor; 1 µM): -2%

CS(=O)(=O)c1cc(C2(NC(=O)c3cncc4c3cnn4-c3ccc(F)cc3)CC2)ccn1
remaining binding (cell-free assay; competition with immobilised ligand; 1 µM): 100%

Cc1ccc(C(=O)Nc2ccc(CN3CCN(C)CC3)c(C(F)(F)F)c2)cc1C#Cc1cnc2cccnn12
remaining signal (cell-free assay; 23.5 nM): 98%
